Measured values gathered from unrelated publications.
Protocols differ between the studies behind these lines.
BRAF: Serine/threonine-protein kinase B-raf (BRAF, Homo sapiens, UniProt P15056)
BRAF V600E: Serine/threonine-protein kinase B-raf (BRAF, Homo sapiens, UniProt P15056, V600E)

| Structure (SMILES) | target | assay | setting | measurement | result |
| --- | --- | --- | --- | --- | --- |
| CCCCC(=O)Nc1ccc(-c2ccc3ncn(CCC)c(=O)c3c2)cn1 | BRAF | binding, competition with immobilised ligand | 0.5 µM | remaining binding | 97% |
| C[C@H]1CC[C@H](n2c3cnccc3c3cnc(Nc4ccc5c(n4)CCN(C(=O)CO)C5)nc32)CC1 | BRAF V600E | cell-free assay | 1 µM | remaining signal | 82% |
| C=CC(=O)N1CCC([C@@H]2CCNc3c(C(N)=O)c(-c4ccc(Oc5ccccc5)cc4)nn32)CC1 | BRAF V600E | enzyme activity, inhibitor | 1 µM | inhibition | 0% |
| C1=C/COCc2cc(ccc2OCCN2CCCC2)Nc2nccc(n2)-c2cccc(c2)COC/1 | BRAF V600E | binding | 0.1 µM | remaining binding | 85% |
| COc1ccc2oc(-c3ccc4nc(N)oc4c3)c/c(=N\c3ccccc3NC(=O)CCN)c2c1 | BRAF V600E | cell-free assay | 1 µM | remaining signal | 100% |
| C#Cc1cnc(Nc2ccnc(CO)c2)nc1Nc1ccccc1S(C)(=O)=NC#N (centres unmarked) | BRAF | cell-free assay | 1 µM | remaining signal | 92% |
| CN1CCN(C(=O)c2ccc(NC(=O)Nc3ccc(N(C)c4ccnc(Nc5ccc(CS(C)(=O)=O)cc5)n4)cc3)cc2)CC1 | BRAF V600E | binding | 1 µM | remaining binding | 85% |
| C=CC(=O)N1CCC[C@@H](n2nc(-c3ccc(Oc4ccccc4)cc3)c3c(N)ncnc32)C1 | BRAF | enzyme activity, inhibitor | 1 µM | inhibition | 51% |
| Cc1ccc(NC(=O)c2ccnc(C(F)(F)F)c2)cc1-c1cc(OCCO)nc(N2CCOCC2)c1 | BRAF | binding, competition with immobilised ligand | 1 µM | remaining binding | 0.4% |
| Cc1cc2c(C(N)=O)c(N)n(-c3c(C)ccc(O)c3C)c2nc1C | BRAF V600E | binding, competition with immobilised ligand | 1 µM | remaining binding | 0.75% |
| CC#CC(=O)N1CCC[C@H]1c1nc(-c2ccc(C(=O)Nc3ccccn3)cc2)c2c(N)nccn12 | BRAF V600E | enzyme activity, inhibitor | 1 µM | inhibition | 44% |
| COc1ccc2[nH]c3c4[nH]c5ccc(OC)cc5c4c4c(c3c2c1)C(=O)NC4=O | BRAF | binding, competition with immobilised ligand | 1 µM | remaining binding | 86% |
| N#Cc1ccc(NC(=O)Nc2ccccc2)cc1 | BRAF | cell-free assay, competition with immobilised ligand | 25 µM | remaining binding | 100% |
| CO[C@@H]1[C@H](N(C)C(=O)c2ccccc2)C[C@H]2O[C@]1(C)n1c3ccccc3c3c4c(c5c6ccccc6n2c5c31)C(=O)NC4 | BRAF | enzyme activity, inhibitor | 1 µM | inhibition | 6% |
